Converted amounts (≈) assume the structure as drawn. The source made the active and inactive calls. No cut-off for these calls is given here.
Experiments:
Aspergillus fumigatus = assay: Antifungal activity against Aspergillus fumigatus ATCC 26934 by agar dilution method; format: functional
Summary of the method: (§1)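 Filamentous fungi (hyalohyphomycetes, dermatophytes) were grown on SDA. Spore suspensions were set to 1.0–5.0 × 10^6 spores/mL by hemocytometer count. 1 µL was inoculated onto 1 mL SDA slants holding compound at 10–100 µg/mL (two-fold DMSO dilutions, final DMSO ≤2%), then incubated at 28–30 °C. Drug-free blank and ketoconazole control included; repeated three times; MIC determined.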

Cryptococcus neoformans = assay: Antifungal activity against Cryptococcus neoformans ATCC 32264 by agar dilution method; format: functional
Summary of the method: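 Yeasts were grown on Sabouraud dextrose agar and adjusted to 1.0–5.0 × 10^6 cell/mL (0.5 McFarland). Agar dilution used 1 mL SDA slants holding two-fold DMSO dilutions of compound at 10–100 µg/mL, with final DMSO ≤2%. 1 µL of inoculum was added per slant, then incubated at 35 °C. Drug-free blank and ketoconazole positive control included; triplicate runs; MIC read.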

Nannizzia gypsea = assay: Antifungal activity against Microsporum gypseum C115 by agar dilution method; format: functional; summary of the method: as §1
Rhizopus = assay: Antifungal activity against Rhizopus CL35 by agar dilution method; format: functional; summary of the method: as §1
[1] = system: Trichophyton mentagrophytes; assay: Antifungal activity against Trichophyton mentagrophytes ATCC 9972 by agar dilution method; format: functional; summary of the method: as §1
Trichophyton rubrum = assay: Antifungal activity against Trichophyton rubrum C137 by agar dilution method; format: functional; summary of the method: as §1
Salmonella typhimurium = assay: Antibacterial activity against Salmonella Typhimurium ATCC 14028 at < 100 ug/mL by agar dilution method; format: functional, organism-based; settings: Salmonella enterica subsp. enterica serovar Typhimurium
Summary of the method: (§2)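 Agar dilution on 1 mL Mueller-Hinton agar slants. Compounds were serially two-fold diluted in DMSO (final DMSO ≤2%) to give 10–100 µg/mL in the medium. Bacteria were grown on MHA at 35 °C for 24 h, suspended in 0.86% saline at 1.5 × 10^8 cell/mL (0.5 McFarland), and 1 µL was added per slant. Slants were incubated at 35 °C. Drug-free blank included; each assay run three times; MIC recorded.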

Proteus mirabilis = assay: Antibacterial activity against Proteus mirabilis ATCC 25933 at < 100 ug/mL by agar dilution method; format: functional, organism-based; summary of the method: as §2
[2] = system: Staphylococcus saprophyticus; assay: Antibacterial activity against Staphylococcus saprophyticus ATCC 35552 at < 100 ug/mL by agar dilution method; format: functional, organism-based; summary of the method: as §2
Streptococcus agalactiae = assay: Antibacterial activity against Streptococcus agalactiae ATCC 13813 at < 100 ug/mL by agar dilution method; format: functional; summary of the method: as §2
Pseudomonas aeruginosa = assay: Antibacterial activity against Pseudomonas aeruginosa ATCC 27853 at < 100 ug/mL by agar dilution method; format: functional, organism-based; summary of the method: as §2
Staphylococcus aureus = assay: Antibacterial activity against Staphylococcus aureus ATCC 6538P at < 100 ug/mL by agar dilution method; format: functional, organism-based; summary of the method: as §2
Bacillus cereus = assay: Antibacterial activity against Bacillus cereus ATCC 14579 at < 100 ug/mL by agar dilution method; format: functional; summary of the method: as §2
Bacillus subtilis = assay: Antibacterial activity against Bacillus subtilis ATCC 23858 at < 100 ug/mL by agar dilution method; format: functional, organism-based; summary of the method: as §2
Enterobacter cloacae = assay: Antibacterial activity against Enterobacter cloacae ATCC 35030 at < 100 ug/mL by agar dilution method; format: functional, organism-based; summary of the method: as §2
Escherichia coli = assay: Antibacterial activity against Escherichia coli ATCC 11775 at < 100 ug/mL by agar dilution method; format: functional, organism-based; summary of the method: as §2
[3] = Toxicity in Artemia salina assessed as mortality after 24 hrs; format: organism-based; settings: in vivo
Summary of the method: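 Artemia salina hatched at pH 9.0 (Na2CO3), 25 °C, strong aeration, continuous light (2000 Lux). Phototropic nauplii were collected about 12 h after hatching, and groups of 10 were exposed per well to various compound concentrations for 24 h. Survivors were counted and % deaths calculated.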

Mus musculus [4] = assay: Antinociceptive activity in Swiss mouse assessed as inhibition of acetic acid-induced writhing at 10 mg/kg, ip administered 30 mins before acetic acid challenge measured after 20 mins relative to control; format: functional; settings: route intraperitoneal
Summary of the method: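 Mice were given 10 mg/kg i.p. in Tween 80/0.9% NaCl (Tween ≤5%) 30 min before i.p. 0.6% acetic acid, at 20–22 °C. Abdominal constrictions plus hind-limb stretching were counted cumulatively over 20 min in individual funnels. Groups of six, randomized and blinded. Inhibition was calculated versus vehicle controls (10 ml/kg i.p.); ANOVA with Dunnett's test.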

Mus musculus [5] = assay: Antinociceptive activity in Swiss mouse assessed as inhibition of acetic acid-induced abdominal contraction at 0.1 to 100 mg/kg, ip administered 30 mins before acetic acid challenge measured after 20 mins relative to control; format: functional, Abdominal cavity; settings: dose mg/kg 0.1-100; route intraperitoneal
Summary of the method: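 Writhing dose-response in mice: compounds at 0.1–10 mg/kg and standard drugs at 10–100 mg/kg, i.p. in Tween 80/saline, 30 min before i.p. 0.6% acetic acid. Constrictions and stretches were counted for 20 min at 20–22 °C, with six to eight animals per group. ID50 (dose halving the response versus control) was given as geometric mean with 95% confidence limits.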

| SMILES | MIC (Aspergillus fumigatus) | MIC (Cryptococcus neoformans) | MIC (Nannizzia gypsea) | MIC (Rhizopus) | MIC [1] | MIC (Trichophyton rubrum) | Activity (Salmonella typhimurium) | Activity (Proteus mirabilis) | Activity [2] | Activity (Streptococcus agalactiae) | Activity (Pseudomonas aeruginosa) | Activity (Staphylococcus aureus) | Activity (Bacillus cereus) | Activity (Bacillus subtilis) | Activity (Enterobacter cloacae) | Activity (Escherichia coli) | LC50 at 24 h [3] | inhibition in vivo at 10 mg/kg (Mus musculus [4]) | inhibition (INH) (Mus musculus [5]) |
| --- | --- | --- | --- | --- | --- | --- | --- | --- | --- | --- | --- | --- | --- | --- | --- | --- | --- | --- | --- |
| CC(=O)N1CCN(c2ccc(OCC3COC(Cn4ccnc4)(c4ccc(Cl)cc4Cl)O3)cc2)CC1 (stereo unspecified) [KETOCONAZOLE] | 7 mg/L (≈ 13.2 µM) | 5 mg/L (≈ 9.41 µM) | 6 mg/L (≈ 11.3 µM) | 15 mg/L (≈ 28.2 µM) | 8 mg/L (≈ 15.1 µM) | 3 mg/L (≈ 5.65 µM) |  |  |  |  |  |  |  |  |  |  |  |  |  |
| COc1ccc(NC2=C(Cl)C(=O)N(c3c(C)n(C)n(-c4ccccc4)c3=O)C2=O)cc1 |  |  |  |  |  |  | inactive | inactive | inactive | inactive | inactive | inactive | inactive | inactive | inactive | inactive | > 1000 mg/L | 31.2% |  |
| Cc1c(N2C(=O)C(Cl)=C(c3ccc[nH]3)C2=O)c(=O)n(-c2ccccc2)n1C |  |  |  |  |  |  | inactive | inactive | inactive | inactive | inactive | inactive | inactive | inactive | inactive | inactive | > 1000 mg/L | 23.3% |  |
| Cc1c(N2C(=O)C(Cl)=C(Nc3cccc([N+](=O)[O-])c3)C2=O)c(=O)n(-c2ccccc2)n1C |  |  |  |  |  |  | inactive | inactive | inactive | inactive | inactive | inactive | inactive | inactive | inactive | inactive | > 1000 mg/L | 29.5% |  |
| Cc1c(N2C(=O)C(Cl)=C(N3CCCCC3)C2=O)c(=O)n(-c2ccccc2)n1C |  |  |  |  |  |  | inactive | inactive | inactive | inactive | inactive | inactive | inactive | inactive | inactive | inactive | > 1000 mg/L | 84.6% |  |
| Cc1ccc(NC2=C(Cl)C(=O)N(c3c(C)n(C)n(-c4ccccc4)c3=O)C2=O)cc1 |  |  |  |  |  |  | inactive | inactive | inactive | inactive | inactive | inactive | inactive | inactive | inactive | inactive | > 1000 mg/L | 33.6% |  |
| Cc1cccc(NC2=C(Cl)C(=O)N(c3c(C)n(C)n(-c4ccccc4)c3=O)C2=O)c1 |  |  |  |  |  |  | inactive | inactive | inactive | inactive | inactive | inactive | inactive | inactive | inactive | inactive | 90.5 mg/L (≈ 214 µM) | 49.7% |  |
| Cc1c(N2C(=O)C(Cl)=C(Nc3ccc(C(=O)O)cc3)C2=O)c(=O)n(-c2ccccc2)n1C |  |  |  |  |  |  | inactive | inactive | inactive | inactive | inactive | inactive | inactive | inactive | inactive | inactive | > 1000 mg/L | 63.6% |  |
| Cc1cc(C)cc(NC2=C(Cl)C(=O)N(c3c(C)n(C)n(-c4ccccc4)c3=O)C2=O)c1 |  |  |  |  |  |  | inactive | inactive | inactive | inactive | inactive | inactive | inactive | inactive | inactive | inactive | > 1000 mg/L | 68.4% |  |
| Cc1c(N2C(=O)C(Cl)=C(Nc3cccc(Cl)c3)C2=O)c(=O)n(-c2ccccc2)n1C |  |  |  |  |  |  | inactive | inactive | inactive | inactive | inactive | inactive | inactive | inactive | inactive | inactive | 86.2 mg/L (≈ 195 µM) | 38.9% |  |
| Cc1c(N2C(=O)C(Cl)=C(NCCc3ccccc3)C2=O)c(=O)n(-c2ccccc2)n1C |  |  |  |  |  |  | inactive | inactive | inactive | inactive | inactive | inactive | inactive | inactive | inactive | inactive | > 1000 mg/L | 81.8% |  |
| Cc1c(N(C)CS(=O)(=O)[O-])c(=O)n(-c2ccccc2)n1C.[Na+] [DIPYRONE SODIUM] |  |  |  |  |  |  |  |  |  |  |  |  |  |  |  |  |  | 33% | 54% |
| Cc1c(N2C(=O)C(Cl)=C(N3CCN(c4ccccn4)CC3)C2=O)c(=O)n(-c2ccccc2)n1C |  |  |  |  |  |  | inactive | inactive | inactive | inactive | inactive | inactive | inactive | inactive | inactive | inactive | > 1000 mg/L | 77.7% |  |
| COc1cc(NC2=C(Cl)C(=O)N(c3c(C)n(C)n(-c4ccccc4)c3=O)C2=O)cc(OC)c1 |  |  |  |  |  |  | inactive | inactive | inactive | inactive | inactive | inactive | inactive | inactive | inactive | inactive | 249 mg/L (≈ 530 µM) | 72% |  |
| COc1cccc(NC2=C(Cl)C(=O)N(c3c(C)n(C)n(-c4ccccc4)c3=O)C2=O)c1 |  |  |  |  |  |  | inactive | inactive | inactive | inactive | inactive | inactive | inactive | inactive | inactive | inactive | > 1000 mg/L | 56.7% |  |
| Cc1c(N2C(=O)C(Cl)=C(Nc3cccc(C(=O)O)c3)C2=O)c(=O)n(-c2ccccc2)n1C |  |  |  |  |  |  | inactive | inactive | inactive | inactive | inactive | inactive | inactive | inactive | inactive | inactive | > 1000 mg/L | 33.9% |  |

— ChEMBL document CHEMBL1275265, “Synthesis and biological evaluation of N-antipyrine-4-substituted amino-3-chloromaleimide derivatives” (Eur J Med Chem, 2010)
